According to ChEMBL document CHEMBL4145662, “Novel Nonsteroidal Progesterone Receptor (PR) Antagonists with a Phenanthridinone Skeleton” (ACS Med Chem Lett, 2018):

Assays:
[1] = organism: Homo sapiens; assay: Selectivity ratio of IC50 for human GAL4N-fused LXRbeta LBD expressed in HEK293 cells to IC50 for PR in human T47D cells assessed as inhibition of progesterone-induced alkaline phosphatase activity; format: cell-based
[2] = biological target: T1, Nuclear receptor ROR-beta (Homo sapiens, UniProt Q92753); assay: Antagonist activity at human RORbeta1 expressed in HEK293 cells after 24 hrs by luciferase reporter gene assay; format: cell-based
T1 sequence (Q92753 whole entry): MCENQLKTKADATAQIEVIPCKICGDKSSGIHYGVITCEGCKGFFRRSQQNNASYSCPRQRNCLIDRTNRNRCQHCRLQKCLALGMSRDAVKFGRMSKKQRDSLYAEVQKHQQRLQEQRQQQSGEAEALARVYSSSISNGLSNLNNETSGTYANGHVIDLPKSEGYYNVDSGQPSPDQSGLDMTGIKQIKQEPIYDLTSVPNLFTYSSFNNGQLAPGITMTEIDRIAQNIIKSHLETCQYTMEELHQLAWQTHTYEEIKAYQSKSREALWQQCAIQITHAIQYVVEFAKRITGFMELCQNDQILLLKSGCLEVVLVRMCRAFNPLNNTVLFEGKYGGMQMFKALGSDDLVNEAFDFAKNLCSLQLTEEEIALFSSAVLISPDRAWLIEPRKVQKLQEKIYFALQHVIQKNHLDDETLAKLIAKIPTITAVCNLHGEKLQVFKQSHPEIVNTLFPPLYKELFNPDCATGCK
How it was run: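 Inverse agonism at RORα, RORβ or RORγ measured by reporter gene assay.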

[3] = organism: Homo sapiens; assay: Selectivity ratio of IC50 for human RORgamma1 expressed in HEK293 cells to IC50 for PR in human T47D cells assessed as inhibition of progesterone-induced alkaline phosphatase activity; format: cell-based
[4] = biological target: T2, Oxysterols receptor LXR-alpha (Homo sapiens, UniProt Q13133); assay: Antagonist activity at human GAL4N-fused LXRalpha LBD expressed in HEK293 cells assessed as reduction in T0901317-induced transactivation activity after 24 hrs by luciferase reporter gene assay; format: cell-based
T2 sequence (Q13133 whole entry): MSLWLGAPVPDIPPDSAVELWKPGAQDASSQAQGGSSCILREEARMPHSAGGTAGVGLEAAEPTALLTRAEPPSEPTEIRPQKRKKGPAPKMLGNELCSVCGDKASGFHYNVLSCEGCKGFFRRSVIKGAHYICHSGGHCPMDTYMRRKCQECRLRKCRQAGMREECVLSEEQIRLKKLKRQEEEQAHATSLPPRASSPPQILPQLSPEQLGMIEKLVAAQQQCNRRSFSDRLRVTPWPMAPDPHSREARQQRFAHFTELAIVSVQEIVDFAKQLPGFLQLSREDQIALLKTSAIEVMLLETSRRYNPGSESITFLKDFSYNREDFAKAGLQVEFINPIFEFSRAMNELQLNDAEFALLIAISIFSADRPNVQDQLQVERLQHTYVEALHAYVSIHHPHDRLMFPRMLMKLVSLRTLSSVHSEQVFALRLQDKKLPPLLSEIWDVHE

[5] = biological target: T3, Progesterone receptor (Homo sapiens, UniProt P06401); assay: Displacement of [1,2,6,7-3H]progesterone from recombinant human GST-tagged PGR LBD (678 to 933 residues) expressed in baculovirus-infected insect cells measured after 24 hrs by liquid scintillation counting method
T3 sequence (P06401 whole entry): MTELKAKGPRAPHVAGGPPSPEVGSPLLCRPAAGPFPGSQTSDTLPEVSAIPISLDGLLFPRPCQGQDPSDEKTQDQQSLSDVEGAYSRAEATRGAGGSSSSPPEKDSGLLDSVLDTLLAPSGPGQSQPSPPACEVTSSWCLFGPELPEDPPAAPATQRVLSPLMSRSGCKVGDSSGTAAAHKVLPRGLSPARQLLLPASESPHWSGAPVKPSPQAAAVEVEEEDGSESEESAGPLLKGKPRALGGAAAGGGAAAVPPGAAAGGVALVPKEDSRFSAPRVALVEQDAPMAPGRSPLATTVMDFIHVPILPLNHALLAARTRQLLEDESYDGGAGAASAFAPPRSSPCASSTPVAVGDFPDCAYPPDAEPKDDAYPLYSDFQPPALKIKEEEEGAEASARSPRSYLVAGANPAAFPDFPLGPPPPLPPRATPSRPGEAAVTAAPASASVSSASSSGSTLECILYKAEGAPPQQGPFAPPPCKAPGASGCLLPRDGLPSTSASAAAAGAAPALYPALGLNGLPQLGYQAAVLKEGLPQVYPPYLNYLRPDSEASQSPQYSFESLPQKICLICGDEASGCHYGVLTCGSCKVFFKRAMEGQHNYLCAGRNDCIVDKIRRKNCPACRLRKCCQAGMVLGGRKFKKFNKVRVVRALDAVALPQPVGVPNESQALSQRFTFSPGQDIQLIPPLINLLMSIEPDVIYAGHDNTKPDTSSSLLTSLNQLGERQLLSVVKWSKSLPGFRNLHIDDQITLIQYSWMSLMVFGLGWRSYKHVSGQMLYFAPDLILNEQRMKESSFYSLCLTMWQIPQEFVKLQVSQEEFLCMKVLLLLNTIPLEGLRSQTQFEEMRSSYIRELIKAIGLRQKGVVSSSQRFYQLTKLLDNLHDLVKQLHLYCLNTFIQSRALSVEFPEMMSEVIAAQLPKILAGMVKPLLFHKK

IC50 [2] [µM] | IC50 [4] [µM] | IC50 [5] [µM] | Structure (SMILES) | Ratio IC50 [1] | Ratio IC50 [3]
> 20 | > 20 | 0.15 | Cc1cc(C(O)(C(F)(F)F)C(F)(F)F)cc2c3ccc(F)cc3c(=O)n(C)c12 | > 300 | > 300
> 20 | > 20 | 0.34 | Cc1cc(C(O)(C(F)(F)F)C(F)(F)F)cc2c1[nH]c(=O)c1cc(F)ccc12 | > 300 | > 300
> 20 | > 20 | 1.5 | Cc1cc(C(O)(C(F)(F)F)C(F)(F)F)cc2c1[nH]c(=O)c1ccccc12 | > 100 | > 100
